The target in one series is Cytochrome P450 2C19 (Homo sapiens, UniProt P33261). Nature of the series: Inhibition of human recombinant CYP2C19. Type of series: ADME. The procedure, abridged: (§1)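 Recombinant human P450s, compound at 0.2-20 µM; fluorogenic substrates: 3-cyano-7-ethoxycoumarin (1A2), 7-methoxy-4-trifluoromethylcoumarin (2C9, 2C19), 7-methoxy-4-(aminomethyl)coumarin (2D6). Fluorescence detection; IC50 determined.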

The subject of a further series is Rattus norvegicus. In words: AUC in Wistar rat at 2 mg/kg, iv. In kind it is ADME, organism-based, Plasma. Further details: dose 2 mg/kg, route intravenous. The conditions noted are these: in vivo. Summed up:
(§2)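 Groups of three Wistar Han rats; bolus injection via cannulated jugular vein at 2 or 10 mg/kg. Serial 200 µL whole-blood samples at time intervals; plasma levels by LC-MS/MS; parameters by noncompartmental analysis.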

The next series concerns Staphylococcus aureus. Nature of the series: Antibacterial activity against methicillin-susceptible Staphylococcus aureus AP601055. Type of series: functional. The procedure, abridged:
(§3)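 CLSI broth microdilution, 64 to 0.06 µg/mL, 2% DMSO final. Media: S. aureus, Mueller Hinton broth; H. influenzae, MHB plus 0.5% yeast extract, 15 µg/mL hematin, 1.5 µg/mL NAD; S. pneumoniae, MHB plus 0.65% lysed horse blood. 35 °C, aerobic (S. aureus) or 5% CO2.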

Series [1] concerns Streptococcus pneumoniae. Nature of the series: Antibacterial activity against penicillin-susceptible Streptococcus pneumoniae AP671401. In kind it is functional. Summed up: as §3
In series [2] the test system is Streptococcus pneumoniae. Nature of the series: Antibacterial activity against Streptococcus pneumoniae 548 infected mouse lung infection model assessed as reduction in bacterial count at 40 mg/kg/day, po relative to control. In kind it is functional. The procedure, abridged:
(§4)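 Groups of 10 CD-1 mice infected intratracheally, 1 × 10^5 cfu/lung. Oral gavage of compound or vehicle started 18 h post-infection. Lungs removed 24 h after treatment start, homogenized, serially diluted onto Tryptic Soy agar with 5% sheep blood; log CFU reduction versus vehicle group.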

For a further series, the species on record is Homo sapiens. In words: Protein binding in human plasma. The conditions noted are these: read-out: PPB (converted).
Series [3] concerns the target T1, Amine oxidase [flavin-containing] A (Homo sapiens, UniProt P21397).
T1 sequence (P21397 whole entry): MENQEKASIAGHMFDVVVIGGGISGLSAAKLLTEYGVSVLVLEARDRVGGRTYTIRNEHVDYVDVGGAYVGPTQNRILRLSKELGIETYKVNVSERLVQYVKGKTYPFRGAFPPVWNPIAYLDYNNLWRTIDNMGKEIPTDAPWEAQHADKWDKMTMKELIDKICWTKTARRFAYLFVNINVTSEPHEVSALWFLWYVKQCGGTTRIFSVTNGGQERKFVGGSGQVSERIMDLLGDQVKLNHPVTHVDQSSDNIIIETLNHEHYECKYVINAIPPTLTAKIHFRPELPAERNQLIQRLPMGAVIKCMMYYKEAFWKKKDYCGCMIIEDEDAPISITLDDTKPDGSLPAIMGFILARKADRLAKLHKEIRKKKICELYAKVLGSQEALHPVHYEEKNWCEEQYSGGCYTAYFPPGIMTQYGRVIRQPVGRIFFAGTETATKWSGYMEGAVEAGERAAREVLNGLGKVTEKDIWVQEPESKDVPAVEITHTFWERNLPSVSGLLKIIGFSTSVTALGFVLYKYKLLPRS
Nature of the series: Inhibition of human liver MAOA expressed in yeast.

A further series addresses T2, Cytochrome P450 1A2 (Homo sapiens, UniProt P05177).
T2 sequence (P05177 whole entry): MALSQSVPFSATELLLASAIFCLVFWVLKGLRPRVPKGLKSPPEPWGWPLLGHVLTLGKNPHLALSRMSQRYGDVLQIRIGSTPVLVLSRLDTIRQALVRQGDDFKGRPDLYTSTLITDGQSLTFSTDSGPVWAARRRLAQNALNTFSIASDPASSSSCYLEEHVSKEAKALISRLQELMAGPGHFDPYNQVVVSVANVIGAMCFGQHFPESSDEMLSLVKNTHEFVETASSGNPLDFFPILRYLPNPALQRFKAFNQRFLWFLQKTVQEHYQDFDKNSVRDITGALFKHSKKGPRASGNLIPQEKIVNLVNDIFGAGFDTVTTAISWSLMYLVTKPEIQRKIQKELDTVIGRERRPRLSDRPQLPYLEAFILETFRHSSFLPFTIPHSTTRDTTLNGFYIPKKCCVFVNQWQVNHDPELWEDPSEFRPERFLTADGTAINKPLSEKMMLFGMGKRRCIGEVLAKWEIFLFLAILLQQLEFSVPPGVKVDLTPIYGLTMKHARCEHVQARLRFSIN
Nature of the series: Inhibition of human recombinant CYP1A2. Type of series: ADME. Summed up:
as §1

A short description of series [4]: Solubility by nephelometric analysis. In kind it is physicochemical. The procedure, abridged:
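Nephelometry after diluting compounds into the MAO-A assay mixture (100 mM potassium phosphate, pH 7.4).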

The subject of the next series is Haemophilus influenzae. Nature of the series: Antibacterial activity against Haemophilus influenzae ATCC 51907. Type of series: functional. Summed up:
as §3

Series [5] in a line: Volume of distribution in Wistar rat at 2 mg/kg, iv. Set-up: dose 2 mg/kg, route intravenous. In kind it is ADME, organism-based. The conditions noted are these: in vivo, read-out: Vdss. The procedure, abridged: as §2
The subject of series [6] is Mus musculus. In words: AUC in Streptococcus pneumoniae 548 infected mouse lung infection model at 80 mg/kg/day, po. In kind it is ADME, organism-based. Set-up: route oral. The conditions noted are these: in vivo. The procedure, abridged: (§5)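 CD-1 mice; oral gavage at 40 or 80 mg/kg. Groups of three sacrificed at timed intervals, whole blood taken by cardiac puncture; plasma treated with methanol containing internal standard and quantified by LC-MS/MS against standard curve.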

The next series deals with Cytochrome P450 3A4 (Homo sapiens, UniProt P08684). In words: Inhibition of human recombinant CYP3A4. In kind it is ADME.
Series [7] in a line: Oral bioavailability in Wistar rat at 10 mg/kg, po. In kind it is ADME, organism-based. Particulars: in vivo. Summed up: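 Wistar Han rats, groups of three; 10 mg/kg given by oral gavage, compared against iv dosing. Serial whole-blood sampling, plasma drug by LC-MS/MS, noncompartmental pharmacokinetic analysis.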
A further series deals with Cytochrome P450 2D6 (Homo sapiens, UniProt P10635). Nature of the series: Inhibition of human recombinant CYP2D6. Type of series: ADME. Summed up: as §1
A further series addresses Cytochrome P450 2C9 (Homo sapiens, UniProt P11712). In words: Inhibition of human recombinant CYP2C9. Type of series: ADME. The procedure, abridged: as §1
Series [8] is described as follows: Half life in Wistar rat at 2 mg/kg, iv. In kind it is ADME, organism-based. Set-up: dose 2 mg/kg, route intravenous. Particulars: in vivo. Summed up: as §2
Series [9] concerns Mus musculus. In words: AUC in Streptococcus pneumoniae 548 infected mouse lung infection model at 40 mg/kg/day, po. Type of series: ADME, organism-based. Set-up: route oral. Particulars: in vivo. The procedure, abridged: as §5
For series [10], the system named is Streptococcus pneumoniae. In words: Antibacterial activity against Streptococcus pneumoniae 548 infected mouse lung infection model assessed as reduction in bacterial count at 80 mg/kg/day, po relative to control. In kind it is functional. The procedure, abridged:
as §4

A short description of series [11]: Clearance in Wistar rat at 2 mg/kg, iv. In kind it is ADME, organism-based. Set-up: dose 2 mg/kg, route intravenous. Particulars: in vivo. Summed up: as §2
The subject of series [12] is Streptococcus pneumoniae. In words: Antibacterial activity against linezolid-resistant Streptococcus pneumoniae. In kind it is functional. The procedure, abridged: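 Broth microdilution per CLSI guidelines. Compounds were dissolved in 100% DMSO and diluted to 2% DMSO (v/v), 64 to 0.06 µg/mL, in 2.2% (w/v) Mueller Hinton broth with 0.65% (v/v) lysed horse blood. Plates were incubated at 35 °C in 5% CO2 and read at 620 nm.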

Values after ≈ are worked out from the molar mass of the structure shown.

Cytochrome P450 2C19, sequence (P33261 whole entry): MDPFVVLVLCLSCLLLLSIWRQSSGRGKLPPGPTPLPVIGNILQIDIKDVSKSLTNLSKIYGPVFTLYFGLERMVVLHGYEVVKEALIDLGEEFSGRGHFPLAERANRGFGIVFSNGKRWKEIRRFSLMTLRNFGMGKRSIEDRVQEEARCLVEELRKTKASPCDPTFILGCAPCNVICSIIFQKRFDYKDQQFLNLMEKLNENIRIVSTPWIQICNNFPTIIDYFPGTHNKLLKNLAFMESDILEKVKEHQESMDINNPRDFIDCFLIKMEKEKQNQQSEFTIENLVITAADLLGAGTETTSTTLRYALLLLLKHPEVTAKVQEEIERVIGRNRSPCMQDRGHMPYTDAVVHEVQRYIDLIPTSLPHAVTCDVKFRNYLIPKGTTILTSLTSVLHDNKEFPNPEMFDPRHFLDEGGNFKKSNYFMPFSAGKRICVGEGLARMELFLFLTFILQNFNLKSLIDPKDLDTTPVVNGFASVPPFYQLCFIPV
Cytochrome P450 2D6, sequence (P10635 whole entry): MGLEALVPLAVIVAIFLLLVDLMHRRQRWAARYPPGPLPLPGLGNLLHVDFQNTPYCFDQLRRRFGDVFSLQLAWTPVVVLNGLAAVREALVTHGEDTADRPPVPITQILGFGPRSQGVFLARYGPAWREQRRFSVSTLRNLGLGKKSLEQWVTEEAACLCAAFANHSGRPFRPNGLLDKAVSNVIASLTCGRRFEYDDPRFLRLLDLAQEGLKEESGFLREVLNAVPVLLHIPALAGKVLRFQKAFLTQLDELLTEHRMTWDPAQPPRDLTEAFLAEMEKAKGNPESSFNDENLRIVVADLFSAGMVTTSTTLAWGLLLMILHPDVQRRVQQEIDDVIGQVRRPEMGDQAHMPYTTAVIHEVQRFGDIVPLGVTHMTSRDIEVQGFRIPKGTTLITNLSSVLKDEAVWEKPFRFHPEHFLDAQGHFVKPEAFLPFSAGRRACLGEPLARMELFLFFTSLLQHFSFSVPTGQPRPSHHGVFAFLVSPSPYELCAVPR
Cytochrome P450 2C9, sequence (P11712 whole entry): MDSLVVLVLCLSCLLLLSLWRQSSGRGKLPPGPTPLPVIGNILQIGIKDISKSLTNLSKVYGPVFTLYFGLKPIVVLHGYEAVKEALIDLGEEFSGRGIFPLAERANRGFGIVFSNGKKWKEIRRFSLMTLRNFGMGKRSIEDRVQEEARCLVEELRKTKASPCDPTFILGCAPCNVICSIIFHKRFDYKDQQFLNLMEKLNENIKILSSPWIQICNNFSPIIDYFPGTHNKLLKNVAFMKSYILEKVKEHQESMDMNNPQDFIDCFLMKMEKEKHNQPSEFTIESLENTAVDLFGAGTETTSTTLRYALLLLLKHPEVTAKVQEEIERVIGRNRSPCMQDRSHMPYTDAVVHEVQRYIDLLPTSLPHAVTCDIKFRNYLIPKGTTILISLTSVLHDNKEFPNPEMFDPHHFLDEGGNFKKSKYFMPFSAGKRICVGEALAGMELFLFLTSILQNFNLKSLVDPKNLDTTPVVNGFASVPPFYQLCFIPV
Cytochrome P450 3A4, sequence (P08684 whole entry): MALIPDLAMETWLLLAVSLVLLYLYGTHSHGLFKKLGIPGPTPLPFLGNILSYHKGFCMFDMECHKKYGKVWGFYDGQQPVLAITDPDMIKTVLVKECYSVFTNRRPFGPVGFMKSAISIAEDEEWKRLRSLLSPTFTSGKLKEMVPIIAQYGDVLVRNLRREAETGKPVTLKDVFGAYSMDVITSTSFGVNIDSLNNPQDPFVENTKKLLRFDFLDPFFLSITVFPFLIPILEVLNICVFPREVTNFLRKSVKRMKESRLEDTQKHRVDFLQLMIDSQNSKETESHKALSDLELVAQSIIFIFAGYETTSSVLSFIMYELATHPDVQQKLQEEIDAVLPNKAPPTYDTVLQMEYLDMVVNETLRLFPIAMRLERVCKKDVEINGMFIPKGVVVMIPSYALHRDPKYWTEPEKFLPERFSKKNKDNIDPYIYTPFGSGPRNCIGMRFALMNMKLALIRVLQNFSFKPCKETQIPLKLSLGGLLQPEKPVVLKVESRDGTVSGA

Usually IC50 stands for the concentration that gives 50% inhibition. What is called Ki is a measure of affinity in units of concentration, obtained from inhibition or displacement. The low end stands for higher affinity, the high end for lower affinity. As usually defined, the kinetic solubility is the concentration staying in solution when a stock, usually in DMSO, is diluted into the medium. Usually bioavailability stands for dose-corrected exposure relative to a reference, in per cent. A low value points to poor availability. For orientation: half-life means the time needed for the level to fall by half in the phase considered. By clearance is commonly meant the volume of plasma or blood freed of the substance per unit of time. Low values mean inefficient removal, high ones efficient removal. `Cc1cnc(C)n1CC(=O)c1ccc(-c2ccc(N3C[C@H](Cn4ccnn4)OC3=O)cc2F)cn1`: the concentration for half-maximal inhibition (IC50) is more than 20 µM at Cytochrome P450 2C19; more than 20 µM at Cytochrome P450 1A2; 10.7 µM at Cytochrome P450 3A4; more than 20 µM at Cytochrome P450 2D6; more than 20 µM at Cytochrome P450 2C9. Further, the AUC with Rattus norvegicus was found to be 3.3 ug/hr.ml; with Mus musculus [6], 31000 ng·h/mL; in the series on Mus musculus [9], 17400 ng·h/mL. The MIC against Staphylococcus aureus was 0.25 µg/mL (≈ 0.526 µM); against Streptococcus pneumoniae [1] it was less than 0.06 µg/mL; with Haemophilus influenzae, 4 µg/mL (≈ 8.41 µM); against Streptococcus pneumoniae [12], 0.5 µg/mL (≈ 1.05 µM). The Log10 cfu turned out to be 1.94 in the series on Streptococcus pneumoniae [2] and 2.57 in the series with Streptococcus pneumoniae [10]. For the same compound, the fraction unbound in the series listed under Homo sapiens was 0.1. This compound displayed a Ki in [3] of 19 µM. In series [4], this compound returned a kinetic solubility of 50 µM (≈ 23.8 µg/mL). Moreover, the Vd in series [5] amounted to 1.4 L/kg. In series [7], this compound registered a bioavailability of 73%. Also, the half-life in series [8] was 1.8 h. The clearance in [11] turned out to be 10 mL/min/kg.

With `CC(=O)NC[C@H]1CN(c2ccc(N3CCOCC3)c(F)c2)C(=O)O1` [LINEZOLID], the AUC amounted to 105000 ng·h/mL in the series with Mus musculus [6] and 45700 ng·h/mL in the series on Mus musculus [9]. Further, the Log10 cfu with Streptococcus pneumoniae [10] came out at 3.89.

Values taken from ChEMBL document CHEMBL1148787, “Novel substituted (pyridin-3-yl)phenyloxazolidinones: antibacterial agents with reduced activity against monoamine oxidase A and increased solubility” (J Med Chem, 2007).
